Screening data from PubChem BioAssay.
UBC13 polyUb: inhibitors of human UBC13 polyubiquitin chain formation; TR-FRET; inhibition, % at 20 µM; 330,000 tested, 0.47% active; AID 485273; in the data active means inhibition above about 45%, passing the limit was not always enough
SENP7 inh: inhibitors of human SENP7 protease. recombinant SENP7, Z-RLRGG-aminoluciferin luminescence, 40 min. AID 434973. 330,000 tested, 1.5% active. inhibition, % at 5 µM;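 active means inhibition above about 50% at the single test dose, limit read from the data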
SENP6 block: blocks the human protease SENP6; Q9GZR1; Recombinant SENP6 catalytic domain, aminoluciferin luminescence; inhibition, % at 10 µM; 330,000 tested, 1.8% active;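 active means inhibition above about 50% at the single tested dose, limit read from the data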
SENP8 block-1: SENP8 protease inhibition. Q96LD8. purified SENP8, Z-RLRGG-aminoluciferin cleavage, luminescence. inhibition, % at 10 µM. 330,000 tested, 1.2% active; in the data active means inhibition above about 50%
Apaf-1 inh: inhibitors of human Apaf-1 apoptosome; O14727; inhibition, % at 20 µM; reconstituted apoptosome caspase-3 activity, DEVD-Rh110 fluorescence; AID 489030; 330,000 tested, 0.71% active; active means inhibition of at least 40% at 20 µM
Target sequence (O14727 whole entry, looked up): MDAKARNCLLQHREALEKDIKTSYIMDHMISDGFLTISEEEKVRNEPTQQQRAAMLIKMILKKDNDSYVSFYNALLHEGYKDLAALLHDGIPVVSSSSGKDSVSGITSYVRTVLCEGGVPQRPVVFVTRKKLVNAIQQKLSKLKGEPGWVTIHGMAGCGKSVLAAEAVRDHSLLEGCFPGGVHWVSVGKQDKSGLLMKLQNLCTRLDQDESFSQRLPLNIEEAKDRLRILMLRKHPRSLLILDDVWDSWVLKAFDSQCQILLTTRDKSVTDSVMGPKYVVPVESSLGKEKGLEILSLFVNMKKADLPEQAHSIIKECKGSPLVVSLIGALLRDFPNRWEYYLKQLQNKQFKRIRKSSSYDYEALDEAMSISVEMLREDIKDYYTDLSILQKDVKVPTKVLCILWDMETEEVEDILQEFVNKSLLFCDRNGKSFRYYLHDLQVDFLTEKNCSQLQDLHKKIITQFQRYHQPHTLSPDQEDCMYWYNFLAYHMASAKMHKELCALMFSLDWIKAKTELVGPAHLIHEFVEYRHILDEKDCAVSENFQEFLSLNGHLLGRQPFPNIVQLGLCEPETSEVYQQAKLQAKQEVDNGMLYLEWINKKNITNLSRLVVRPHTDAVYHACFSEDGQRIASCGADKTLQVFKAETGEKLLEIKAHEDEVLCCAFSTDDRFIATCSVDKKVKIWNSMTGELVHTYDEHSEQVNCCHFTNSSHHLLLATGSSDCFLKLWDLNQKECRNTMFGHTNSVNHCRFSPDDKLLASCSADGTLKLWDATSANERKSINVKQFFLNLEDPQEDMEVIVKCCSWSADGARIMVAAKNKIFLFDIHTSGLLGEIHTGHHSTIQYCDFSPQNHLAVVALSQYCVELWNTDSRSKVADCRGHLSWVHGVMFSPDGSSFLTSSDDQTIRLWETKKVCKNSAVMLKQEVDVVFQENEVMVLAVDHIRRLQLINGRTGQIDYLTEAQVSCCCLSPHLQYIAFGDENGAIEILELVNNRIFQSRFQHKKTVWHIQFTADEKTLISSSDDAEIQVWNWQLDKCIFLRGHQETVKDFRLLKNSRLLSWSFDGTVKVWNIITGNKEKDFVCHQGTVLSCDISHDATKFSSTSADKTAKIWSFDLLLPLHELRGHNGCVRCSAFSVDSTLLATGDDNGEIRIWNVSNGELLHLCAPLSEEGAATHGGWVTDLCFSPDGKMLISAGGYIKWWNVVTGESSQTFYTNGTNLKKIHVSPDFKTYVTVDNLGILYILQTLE
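Medium: Hepes buffer, pH 7.5 / System: biochemical Apaf-1 apoptosome reconstitution / Measured by: Rh110 fluorescence, excitation 480 nm, emission 540 nm / Times: compound with Apaf-1, dATP, procaspase-3 30 min, then 50 min reaction, room temperature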
SENP8 block-2: inhibitors of human SENP8 protease; Q96LD8; recombinant SENP8, Nedd8 substrate fluorescence; inhibition, % at 20 µM; 360,000 tested, 0.64% active; AID 602440; in the data active means inhibition mostly above about 40%, no sharp cut-off; inactive means mostly below about 27%
SENP8 confirm: human SENP8 inhibition, confirmed | 6,200 tested, 40% active | inhibition, % at 12.5 µM | Recombinant SENP8, Z-RLRGG-aminoluciferin luminescence, 60 min | shares compounds with SENP7 inh;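 active means mean inhibition across replicates above about 50%, limit read from the data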
SENP6 confirm: confirmation of human SENP6 protease inhibitors; inhibition, % at 12.5 µM; shares compounds with SENP7 inh; recombinant SENP6, Z-RLRGG-aminoluciferin luminescence; AID 488915; 6,200 tested, 58% active
SENP7 confirm: confirmation of human SENP7 protease inhibitors. recombinant SENP7, Z-RLRGG-aminoluciferin luminescence, 40 min. inhibition, % at 12.5 µM. 6,200 tested, 69% active. shares compounds with SENP7 inh. AID 488917
Casp3 SENP sel: caspase-3 inhibition (SENP selectivity assay). purified caspase-3, Z-DEVD-aminoluciferin luminescence, 60 min. 6,200 tested, 60% active. inhibition, % at 12.5 µM. shares compounds with SENP7 inh;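 active means mean inhibition above about 50%, limit read from the data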
Luc interf: counter-screen for SENP inhibitors: luminescence interference; Pre-incubated SENP8/Z-RLRGG-aminoluciferin, luciferase luminescence interference; inhibition, % at 12.5 µM; shares compounds with SENP7 inh; 6,200 tested, 39% active;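 active means mean inhibition above about 50% when retested at one dose, limit read from the data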
Of the large screens only hits and unclear results are named; the others gave an inactive call (follow-up assays come after a bar, where shown). Rows were chosen to be rich in hits. Some 3.1% of all compounds tested hit in one or more screens of this group.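 How the source made its calls, unless noted: active means mean inhibition above about 50% in the one-dose retest (limit read from the data); inactive means the rest.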

COC(=O)[C@@]12C[C@@H](CC(=O)NCc3ccccc3)C(=O)N(Cc3ccccc3)C1=CCC(C)(C)C2	none (no result: UBC13 polyUb, SENP7 inh, SENP6 block, SENP8 block-1, Apaf-1 inh)
CC1CCCC(NC(=O)CCN2C(=O)COc3ccccc32)C1C (stereo not drawn)	none (no result: UBC13 polyUb, SENP7 inh, SENP6 block, SENP8 block-1, Apaf-1 inh)
c1ccc(-c2noc(-c3ccc4c(c3)OCO4)n2)nc1	SENP6 block 98, SENP8 block-1 98 | SENP8 confirm inactive | SENP6 confirm 97 | SENP7 confirm 103 | Casp3 SENP sel 98 | Luc interf inactive
COC(=O)[C@]12CCCCC=C1N(Cc1cccc3ccccc13)C(=O)[C@H](CC(=O)NCC1CCCCC1)C2	none (no result: UBC13 polyUb, SENP7 inh, SENP6 block, SENP8 block-1, Apaf-1 inh)
Cc1ccc(C(=O)N[C@@H](C)CN2C3=NC[C@H](C(C)C)N3C[C@H]2Cc2ccc(O)cc2)cc1Br	none
Cc1nnc(SCCC(=O)Nc2nc(-c3ccccc3)ns2)s1	SENP6 block 58.3 | SENP8 confirm 53.9 | SENP6 confirm 50.4 | SENP7 confirm 77.5 | Casp3 SENP sel inactive | Luc interf inactive
COc1ccc(OC)c(NC(=O)c2nc3ccccc3s2)c1	none
O=C(NC(=S)Nc1nc2ccccc2s1)c1cccs1	SENP6 block 76 | SENP8 confirm inactive | SENP6 confirm inactive | SENP7 confirm inactive | Casp3 SENP sel inactive | Luc interf inactive
O=C(Nc1ccc2c(c1)OCCO2)c1cccs1	SENP7 inh 72, SENP6 block 76 | SENP8 confirm 51 | SENP6 confirm 50 | SENP7 confirm 85 | Casp3 SENP sel 81 | Luc interf 68
OC(c1nc2ccccc2[nH]1)C(O)c1nc2ccccc2[nH]1 (stereo not drawn)	none
O=Nc1c(O)[nH]c2ccc(F)cc12	none
CC(=O)Nc1nc2ccccc2[nH]1	none
CC1CCC/C(=N/Nc2ccc([N+](=O)[O-])cc2[N+](=O)[O-])C1 (stereo not drawn)	none
Cc1ccc2oc(-c3cccc(NC(=O)Cc4cccs4)c3)nc2c1	SENP7 inh 75 | SENP8 confirm inactive | SENP6 confirm inactive | SENP7 confirm inactive | Casp3 SENP sel inactive | Luc interf inactive
CC(=O)OC1(C)C=Cc2ccccc2C1=NS(=O)(=O)c1ccccc1 (stereo not drawn)	none (no result: UBC13 polyUb, SENP7 inh, SENP6 block, SENP8 block-1, Apaf-1 inh)
O=C(Nc1ccc2c(c1)CCC2)c1cnccn1	SENP6 block 52 | SENP8 confirm 55 | SENP6 confirm 52 | SENP7 confirm 83 | Casp3 SENP sel 77 | Luc interf inactive
COc1ccc(C(=O)Nc2nnc(-c3ccco3)s2)cc1	SENP7 inh 94.7, SENP6 block 88.2, SENP8 block-1 78.0 | SENP8 confirm inactive | SENP6 confirm inactive | SENP7 confirm inactive | Casp3 SENP sel inactive | Luc interf inactive
CCOc1cc2c(C#N)c(N(CC)CC)nc(N)c2c(N)n1	SENP6 block 72 | SENP8 confirm inactive | SENP6 confirm inactive | SENP7 confirm inactive | Casp3 SENP sel inactive | Luc interf inactive
O=c1cc(-c2ccc(O)cc2)oc2ccc3ccccc3c12	SENP7 inh 99, SENP6 block 97, SENP8 block-1 98 | SENP8 confirm 97 | SENP6 confirm 100 | SENP7 confirm 103 | Casp3 SENP sel 99 | Luc interf 83
O=C(/C=C\c1ccccc1)Nc1nccs1	SENP7 inh 88, SENP6 block 83, SENP8 block-1 61 | SENP8 confirm 59 | SENP6 confirm 61 | SENP7 confirm 95 | Casp3 SENP sel 88 | Luc interf inactive
Cn1c(=N)n(CC(=O)c2ccc(Cl)c(Cl)c2)c2ccccc21	SENP7 inh 52.4, SENP6 block 50.8 | SENP8 confirm inactive | SENP6 confirm inactive | SENP7 confirm inactive | Casp3 SENP sel inactive | Luc interf inactive
NNc1nc2c(-c3ccc(Cl)cc3)nnn2c2ccccc12	SENP6 block 85 | SENP8 confirm inactive | SENP6 confirm inactive | SENP7 confirm inactive | Casp3 SENP sel inactive | Luc interf inactive
COc1ccc(NC(=O)c2cc(C3CCCCN3C(=O)c3ccc4c(c3)CCO4)on2)c(C)c1 (stereo not drawn)	none (no result: UBC13 polyUb, SENP7 inh, SENP6 block, SENP8 block-1, Apaf-1 inh)
Cc1cccc(NC(=O)c2ccoc2C)n1	none
Cc1cccc(C)c1-n1nnnc1C(c1ccnc2ccccc12)N1CCCN(C(=O)OC(C)(C)C)CC1 (stereo not drawn)	none (no result: UBC13 polyUb, SENP7 inh, SENP6 block, SENP8 block-1, Apaf-1 inh)
C[C@@H]1ON(C)[C@H]2C[C@H]3c4[nH]c5ccc(-c6ccc7c(c6)OCO7)cc5c4CCN3C[C@@H]12	none (no result: UBC13 polyUb, SENP7 inh, SENP6 block, SENP8 block-1, Apaf-1 inh)
FC(F)(F)c1nc2cc3nc4ccccc4[nH]c3cc2n1	SENP6 block 54 | SENP8 confirm 67 | SENP6 confirm 65 | SENP7 confirm 86 | Casp3 SENP sel 80 | Luc interf 70
CCOC(=O)c1c(C)n(-c2ccc(C)cc2)c2c(CC(C)=O)c(Br)c(OC)c(O)c12	none
Cc1cccc(OCc2cc(-c3ccccc3)no2)c1C	SENP7 inh 66.6, SENP6 block 67.4, SENP8 block-1 54.8 | SENP8 confirm inactive | SENP6 confirm inactive | SENP7 confirm 70.0 | Casp3 SENP sel inactive | Luc interf inactive
COc1ccc(C(=O)Nc2nc3ccccc3s2)cc1	SENP7 inh 93.3, SENP6 block 95.5, SENP8 block-1 89.4 | SENP8 confirm inactive | SENP6 confirm 94.5 | SENP7 confirm 101.4 | Casp3 SENP sel 87.5 | Luc interf 84.6
Cc1ccccc1C(=O)Nc1ccc(Br)cn1	SENP7 inh 51, SENP6 block 59 | SENP8 confirm inactive | SENP6 confirm inactive | SENP7 confirm 79 | Casp3 SENP sel 63 | Luc interf inactive
O=C(Nc1ccon1)c1ccc(Br)s1	none
CCS(=O)(=O)c1nc(S(=O)(=O)c2ccc(C)cc2)c(NCCCN2CCOCC2)s1	none
COc1ccc2nc(NC(=O)c3ccccc3C(=O)O)sc2c1	none
C(=C\n1nnc2ccccc21)/c1ccccn1	SENP7 inh 79.4, SENP6 block 76.4, SENP8 block-1 73.8 | SENP8 confirm 81.0 | SENP6 confirm 80.4 | SENP7 confirm 95.8 | Casp3 SENP sel 89.3 | Luc interf 74.4
CC(=O)Nc1ccc(NC(=O)C2CCN(S(C)(=O)=O)CC2)cc1	none (no result: UBC13 polyUb, SENP7 inh, SENP6 block, SENP8 block-1, Apaf-1 inh)
COc1cc(C=NNc2ccccc2)ccc1OC(=O)c1ccccc1	none (no result: UBC13 polyUb, SENP7 inh, SENP6 block, SENP8 block-1, Apaf-1 inh)
